Bioassay records from PubChem.
A1 apoptosis 2: A1 inhibitors via caspase activation, primary screen, cell-based, luminescence, HTS, two replicates; caspase activation, % (concentration not given with the values); MEF A1-2A-BIM cells, caspase-Glo luminescence, 3 h; percent of clofoctol response, DMSO zero; 24,000 tested, under 10 active; in the data active = caspase activation above about 5.9%
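Test system – A1-2A-BIM-expressing MEF cells · Input – 2500 cells/well · Medium – RPMI-1640 growth medium with 10% FBS · Compound dosing – 50 nL pinned compound · Timing – 3 h compound exposure at 37 °C · Technique – Caspase-Glo luminescence (DEVD substrate) · Evaluation – Caspase-3/7 activity from luminescence increase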
* = called active by the depositor. This is one part of a sample in which hits are shown more often than they occur.

For C[C@@H]1CN([C@H](C)CO)C(=O)c2cccc(NC(=O)C3CCCCC3)c2O[C@@H]1CN(C)S(C)(=O)=O the results were A1 apoptosis 2 0.0.
`O=C(O)CCCCCC(=O)N/N=C/C1CCCCC1` gave A1 apoptosis 2 0.7.
C[C@@H]1CCCCO[C@@H](CN(C)C(=O)C2CCCCC2)[C@H](C)CN([C@@H](C)CO)C(=O)c2cc(NC(=O)Nc3ccc(C(F)(F)F)cc3)ccc2O1 was read as A1 apoptosis 2 -0.2.
`C=CCNC(=O)[C@@H]1[C@H]2C(=O)O[C@H](c3ccccc3)[C@H](c3ccccc3)N2[C@H](c2ccc(OCCO)cc2)[C@@]12C(=O)Nc1ccc(C#CC3(O)CCCCCC3)cc12` gave A1 apoptosis 2 -0.2.
For Cc1noc(C)c1S(=O)(=O)Nc1ccc2c(c1)C(=O)N([C@@H](C)CO)C[C@H](C)[C@H](CN(C)CC1CCCCC1)OCCCC[C@@H](C)O2 the results were A1 apoptosis 2 -0.9.
C[C@@H]1CN([C@@H](C)CO)C(=O)c2cc(NC(=O)c3ccncc3)ccc2O[C@@H]1CN(C)C was read as A1 apoptosis 2 0.4.
CC1=CC2(CO)C(=O)[C@]3(CO3)[C@H]1[C@H]1[C@]2(C)C=C(CO)C(=O)[C@]12CO2 was read as A1 apoptosis 2 -0.2.
`CC(C)NC(=O)Nc1ccc2c(c1)C(=O)N([C@@H](C)CO)C[C@H](C)[C@H](CN(C)C(=O)Nc1ccc(F)cc1)O2` gave A1 apoptosis 2 2.0.
Screening C[C@H]1CN([C@@H](C)CO)C(=O)c2cccc(NS(=O)(=O)c3ccccc3)c2O[C@H]1CN(C)C returned A1 apoptosis 2 0.1.
For COc1cc(Cl)c(/C=N/NC(=O)c2ccccn2)c(Cl)c1OC the results were A1 apoptosis 2 -10.0.
Screening C=CCN1C(=O)[C@]2(O[C@H](CCn3cc([C@H](O)c4ccccc4)nn3)[C@@H]([Si](C)(C)c3ccc(OC)cc3)[C@@H]2C)c2cc(N3CCC3=O)ccc21 returned A1 apoptosis 2 -0.2.
CC(C)NC(=O)N(C)C[C@@H]1OCCCC[C@H](C)Oc2ccc(NS(=O)(=O)c3ccc(F)cc3)cc2C(=O)N([C@@H](C)CO)C[C@@H]1C was read as A1 apoptosis 2 -0.3.
For Cc1ccc(S(=O)(=O)N(C)C[C@H]2Oc3ccc(NS(=O)(=O)c4c(C)noc4C)cc3C(=O)N([C@H](C)CO)C[C@@H]2C)cc1 the results were A1 apoptosis 2 1.5.
Screening CNC[C@@H]1Oc2ccc(NC(=O)Cc3cn(C)c4ccccc34)cc2C(=O)N([C@H](C)CO)C[C@H]1C returned A1 apoptosis 2 -0.5.
Screening COc1ccc(NC(=O)Nc2ccc3c(c2)C(=O)N([C@H](C)CO)C[C@@H](C)[C@@H](CN(C)C(=O)CCCN(C)C)OCCCC[C@@H](C)O3)cc1 returned A1 apoptosis 2 0.2.
COc1ccc(CN(C)C[C@@H]2Oc3c(NS(=O)(=O)c4cn(C)cn4)cccc3C(=O)N([C@@H](C)CO)C[C@H]2C)cc1 was read as A1 apoptosis 2 -0.5.
For C[C@@H]1CN([C@@H](C)CO)C(=O)Cc2cc(NS(=O)(=O)c3cccs3)ccc2O[C@H]1CN(C)Cc1ccc(Cl)c(Cl)c1 the results were A1 apoptosis 2 0.0.
`C[C@@H]1CN([C@H](C)CO)C(=O)Cc2cc(NC(=O)Cc3ccccc3)ccc2O[C@@H]1CN(C)Cc1ccc(Cl)c(Cl)c1` gave A1 apoptosis 2 -0.6.
Screening C[C@@H]1CCCCO[C@H](CN(C)Cc2ccccc2)[C@H](C)CN([C@H](C)CO)C(=O)c2cc(NS(C)(=O)=O)ccc2O1 returned A1 apoptosis 2 -0.5.
Screening C=CCN1C(=O)[C@]2(O[C@H](CCO)[C@@H]([Si](C)(C)c3ccc(OC)cc3)[C@@H]2C)c2cc(I)ccc21 returned A1 apoptosis 2 9.0*.
`C[C@@H]1CN([C@H](C)CO)C(=O)c2cccc(NS(=O)(=O)c3ccccc3)c2O[C@H]1CN(C)S(=O)(=O)c1ccccc1` gave A1 apoptosis 2 0.9.
Screening COc1ccc([Si](C)(C)[C@H]2[C@H](CCO)O[C@@]3(C(=O)N(Cc4ccccc4)c4ccc(NC(=O)[C@H](C)O)cc43)[C@@H]2C)cc1 returned A1 apoptosis 2 -0.4.
